The target of data set [1] is T1, Corticotropin-releasing factor receptor 1 (Homo sapiens, UniProt P34998).
T1 sequence (P34998 whole entry): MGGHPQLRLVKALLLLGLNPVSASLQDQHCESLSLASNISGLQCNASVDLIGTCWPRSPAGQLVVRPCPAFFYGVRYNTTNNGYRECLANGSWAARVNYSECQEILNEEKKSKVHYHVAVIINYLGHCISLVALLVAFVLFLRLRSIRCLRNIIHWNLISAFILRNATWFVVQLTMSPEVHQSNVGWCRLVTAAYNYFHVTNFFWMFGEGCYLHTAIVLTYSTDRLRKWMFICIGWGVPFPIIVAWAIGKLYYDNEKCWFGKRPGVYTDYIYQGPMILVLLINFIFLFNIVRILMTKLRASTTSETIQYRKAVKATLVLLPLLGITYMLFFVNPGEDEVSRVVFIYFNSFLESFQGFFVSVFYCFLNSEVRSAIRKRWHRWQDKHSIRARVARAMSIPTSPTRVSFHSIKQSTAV
The experiment in a line: Displacement of [125I]sauvagine from human recombinant CRF1 receptor expressed in CHO cells. Type of data set: cell-based. For orientation: Displacement assays read how much labelled ligand stays bound in the presence of the test substance.

Data set [2] concerns the target T1, Corticotropin-releasing factor receptor 1. The data set can be described thus: Antagonist activity at human CRF1 receptor expressed in CHO cells assessed as effect on sauvagine-induced cAMP production. It counts as functional, cell-based. The conditions noted are these: read-out: pA2 (converted). In short, it runs like this: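 CHO cells transfected with human CRF1 receptor; sauvagine concentration-response curves for cAMP were run with increasing antagonist concentrations and analysed by Schild plot (n = 6). Potency was taken as pA2, the concentration that doubles the sauvagine ED50. Antagonist alone, up to 10 µM, was also tested on cAMP without sauvagine.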

Data set [3] has as its target T2, Corticotropin-releasing factor receptor 2 (Homo sapiens) (UniProt Q13324).
T2 sequence (whole entry): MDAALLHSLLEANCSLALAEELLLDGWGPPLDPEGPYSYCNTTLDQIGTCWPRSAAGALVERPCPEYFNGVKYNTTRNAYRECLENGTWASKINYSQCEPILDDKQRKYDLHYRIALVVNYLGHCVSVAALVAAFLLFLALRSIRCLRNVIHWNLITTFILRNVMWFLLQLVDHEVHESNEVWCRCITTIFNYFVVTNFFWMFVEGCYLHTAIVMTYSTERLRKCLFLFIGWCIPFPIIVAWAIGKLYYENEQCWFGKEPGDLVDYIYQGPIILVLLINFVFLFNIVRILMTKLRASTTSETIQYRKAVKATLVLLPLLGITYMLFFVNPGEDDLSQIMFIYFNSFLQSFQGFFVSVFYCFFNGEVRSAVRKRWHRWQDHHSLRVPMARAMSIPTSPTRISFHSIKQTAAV
The data set can be described thus: Antagonist activity at human CRF2 receptor expressed in CHO cells assessed as effect on sauvagine-induced cAMP production. Type of data set: functional, cell-based. In short, it runs like this:
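CHO cells expressing human CRF2 receptor; cAMP was stimulated with 0.5 nM sauvagine, and the antagonist was tested at concentrations up to 10 µM.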
Background: Changes in cAMP serve as a functional read-out for many G protein-coupled receptors.

A short description of data set [4]: Plasma clearance in rat at 1 mg/kg, iv or 10 mg/kg, po. It counts as ADME, organism-based.
Data set [5] can be described thus: Plasma clearance in marmoset at 1 mg/kg, iv or 10 mg/kg, po. It counts as ADME, organism-based, Callithrix jacchus.
Data set [6] in a line: Volume of distribution at steady state in rat at 1 mg/kg, iv or 10 mg/kg, po. The conditions noted are these: in vivo, read-out: Vdss. It counts as ADME, organism-based.
Data set [7] is described as follows: Volume of distribution at steady state in marmoset at 1 mg/kg, iv or 10 mg/kg, po. It counts as ADME, organism-based, Callithrix jacchus. The conditions noted are these: in vivo, read-out: Vdss.
The nature of data set [8]: Half life in rat at 1 mg/kg, iv or 10 mg/kg, po. The conditions noted are these: in vivo. It counts as ADME, organism-based.
The nature of data set [9]: Half life in marmoset at 1 mg/kg, iv or 10 mg/kg, po. Type of data set: ADME, organism-based, Callithrix jacchus. The conditions noted are these: in vivo.
Data set [10] in a line: Oral bioavailability in rat at 10 mg/kg. Type of data set: ADME, organism-based. The conditions noted are these: in vivo.
A short description of data set [11]: Oral bioavailability in marmoset at 10 mg/kg. Type of data set: ADME, organism-based, Callithrix jacchus. The conditions noted are these: in vivo.
Data set [12] in a line: Ratio of drug level in brain to plasma in rat at 1 mg/kg, iv after 1 hr. It counts as ADME, organism-based. More on the design: dose 1 mg/kg, route intravenous. To be noted: brain and plasma.
A short description of data set [13]: Ratio of drug level in brain to plasma in gerbil at 10 mg/kg, po after 1 hr. It counts as ADME, organism-based. To be noted: gerbillinae, brain and plasma. Also noted: dose 10 mg/kg, route oral.
Data set [14] deals with Meriones unguiculatus. The experiment in a line: Anxiolytic activity in po dosed Mongolian gerbils forepaw treading model assessed as reduction of time spent in CRF-induced piano playing behavior administered 1 hr before CRF challenge. It counts as functional, organism-based.
Data set [15] deals with Meriones unguiculatus. The data set can be described thus: Anxiolytic activity in Mongolian gerbils forepaw treading model assessed as reduction of time spent in CRF-induced piano playing behavior at 30 mg/kg, po administered 60 mins before CRF challenge. It counts as functional, organism-based. Also noted: dose 30 mg/kg.
Data set [16] concerns Meriones unguiculatus. The experiment in a line: Anxiolytic activity in Mongolian gerbils forepaw treading model assessed as reduction of time spent in CRF-induced piano playing behavior at 30 mg/kg, po administered 180 mins before CRF challenge. Type of data set: functional, organism-based. More on the design: dose 30 mg/kg.
The test system of data set [17] is Meriones unguiculatus. The experiment in a line: Anxiolytic activity in Mongolian gerbils forepaw treading model assessed as reduction of time spent in CRF-induced piano playing behavior at 30 mg/kg, po administered 360 mins before CRF challenge. More on the design: dose 30 mg/kg. Type of data set: functional, organism-based.
The test system of data set [18] is Rattus norvegicus. The experiment in a line: Anxiolytic activity in ip dosed ultrasonic vocalization rat model assessed as reduction of vocalization duration administered 30 mins before ultrasonic vocalizations. Type of data set: functional, organism-based.
The subject of data set [19] is Callithrix jacchus. The data set can be described thus: Anxiolytic activity in po dosed marmoset assessed as reduction of number of postures by marmoset human threat test. Type of data set: functional, organism-based.
Data set [20] relates to Callithrix jacchus. The experiment in a line: Toxic sedative effect in po dosed marmoset assessed as effect on number of physiological jumps. Type of data set: toxicity, organism-based. To be noted: in vivo.

pIC50: −log10 of the molar value. The source made the active and inactive calls. The calls are words filed in the database; no cut-off is given here.

Regarding `COc1ccc(N2CCc3c(-n4ccc(N5CCCNC5=O)n4)cc(C)nc32)c(C)c1`, the pIC50 in data set [1] was 6.84.

`COc1ccc(N2CCc3c(-n4ccc(N5CCNS5(=O)=O)n4)cc(C)nc32)c(C)c1`: the pIC50 in [1] was 6.51.

On to `Cc1cc(-n2ccc(N3CCNC3=O)n2)c2c(n1)N(c1ccc(OC(F)(F)F)cc1C)CC2`, for which the pIC50 in [1] is 7.17.

For the compound `CCc1cc(C#N)ccc1N1CCc2c(-n3ccc(N4CCNC4=O)n3)cc(C)nc21`, the pIC50 in data set [1] is 7.30.

Take `CCOc1ccc(N2CCc3c(-n4ccc(N5CCNC5=O)n4)cc(C)nc32)c(C)c1`: in data set [1], the pIC50 was 6.50.

`COc1cc(-n2cccn2)ccc1N1CCc2c(-n3ccc(-n4cc[nH]c4=O)n3)cc(C)nc21`: the pIC50 in data set [1] was 6.44.

As for `Cc1cc(-n2ccc(N3CCNC3=O)n2)c2c(n1)N(c1ccc(OC(C)C)cc1C)CC2`, the pIC50 in data set [1] was 5.91.

In the case of `COc1ccc(N2CCc3c(-n4ccc(N5CCCC5=O)n4)cc(C)nc32)c(C)c1`, the pIC50 in [1] is 6.91.

Regarding `COc1ccc(N2CCc3c(-n4ccc(N5CCOC5=O)n4)cc(C)nc32)c(C)c1`, the pIC50 in [1] was 5.71.

As for `Cc1cc(-n2ccc(N3CCNC3=O)n2)c2c(n1)N(c1ccc(-n3cccn3)cc1C)CC2`, the negative-log IC50 (pIC50) in data set [1] was 6.43.

As to `Cc1cc(-n2ccc(N3CCNC3=O)n2)c2c(n1)N(c1ccc(C#N)cc1C(F)(F)F)CC2`, in data set [1], the pIC50 is 7.49.

For `COc1ccc(N2CCc3c(-n4ccc(N5CCNC5=O)n4)cc(C)nc32)c(C(F)F)c1`, the pIC50 in [1] is 7.25.

Turning to `Cc1cc(-n2ccc(N3CCNC3=O)n2)c2c(n1)N(c1ccc(Cl)cc1Cl)CC2`, the pIC50 in data set [1] is 6.80.

`Cc1cc(-n2ccc(-n3cc[nH]c3=O)n2)c2c(n1)N(c1ccc(C(F)(F)F)cc1C(F)(F)F)CC2`: the pIC50 in data set [1] is 7.05.

Take `Cc1cc(-n2ccc(N3CCNC3=O)n2)c2c(n1)N(c1ccc(C#N)cc1OC(F)(F)F)CC2`: in data set [1], the pIC50 is 6.92.

Turning to `COc1ccc(N2CCc3c(-n4ccc(-n5cc[nH]c5=O)n4)cc(C)nc32)c(C)c1`, the pIC50 in [1] was 6.92.

Take `COc1ccc(N2CCc3c(-n4ccc(N5CCCS5(=O)=O)n4)cc(C)nc32)c(C)c1`: in [1], the pIC50 is 5.49.

In the case of `COc1ccc(N2CCc3c(-n4ccc(N5CCN(C)C5=O)n4)cc(C)nc32)c(C)c1`, the pIC50 in [1] was 6.10.

In the case of `Cc1cc(-n2ccc(N3CCNC3=O)n2)c2c(n1)N(c1ccc(C#N)cc1C)CC2`, the negative logarithm of the IC50 (pIC50) in data set [1] was 7.17.

For `COc1ccc(N2CCc3c(-n4ccc(N5CCNC5=O)n4)cc(C)nc32)c(C)c1` [EMICERFONT], in data set [1], the pIC50 is 7.18. For the same compound, the Kb in data set [2] is 72.4 nM. The result in data set [3] was inactive. Also, the clearance was found to be 19 mL/min/kg in data set [4] and 16 mL/min/kg in data set [5]. In addition, the Vd in [6] came to 2.4 L/kg; in data set [7], 4.7 L/kg. Moreover, the half-life is 1.6 h in data set [8] and 3.7 h in [9]. Further, the bioavailability in data set [10] was determined as 66%; in [11], 65%. Further, the Kp at 1 h came to 3.7 in [12] and 4.7 in [13]. Moreover, the Activity result is “Dose-dependent effect” in data set [14], “Dose-dependent effect” in data set [18], “Dose-dependent effect” in data set [19] and “Non-toxic” in data set [20]. The outcome in [15], in data set [16] and in data set [17] was Active.

In general, pIC50 refers to the IC50 on a negative log10 scale, so that one unit is a factor of ten. As usually defined, the half-life is how long it takes for the measured level to halve. A high value points to slow decline. The term bioavailability denotes the share of a dose that reaches the circulation, judged against a reference dose that is usually intravenous. As a reminder, the Kp is the ratio of the level in a tissue or fluid to that in plasma or blood.
